Reference: ChEMBL document CHEMBL4513216, “Probing the Open Global Health Chemical Diversity Library for Multistage-Active Starting Points for Next-Generation Antimalarials” (ACS Infect Dis, 2020)

assay: Toxicity liver stage against HepG2, at 10uM; assay type: cell-based; set-up: test concentration 10 uM, cell line HepG2-A16-CD81EGFP; settings: human, HepG2-A16-CD81EGFP cells; read-out: INHIBITION
Summary of the method: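 Uninfected HepG2-A16-CD81EGFP cells, 3 × 10^3 per well, 1536-well, plated on prespotted compound at 10 μM final, parasite-free screening media added to match infected plates; puromycin 10 μM positive, DMSO 0.5% negative; run in parallel with 48 h PbLuc assay at 37 °C, 5% CO2; viability by CellTiter-Glo luminescence, normalized to controls.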

Row | SMILES | cytotoxicity at 10 µM [%]
1 | Clc1ccccc1-c1nc(CNC2CCc3ncnn3C2)co1 (stereo unspecified) | -7.6
2 | Cc1cccc(CN2CCC(NCC3CNc4cc(C)nn4C3)CC2)c1 (stereo unspecified) | 7.36
3 | CN1CCC2(Cc3ccccc3NC2=O)C1 (stereo unspecified) | 9.82
4 | Cc1noc(C)c1CC(=O)N1CC[C@@](C)(O)[C@H](Oc2ccccc2)C1 | 0.935
5 | CC(C)(C)c1n[nH]c(C2CN(C(=O)CCc3cccs3)CCO2)n1 (stereo unspecified) | -10.6
6 | CNS(=O)(=O)c1cccc(C(C)NCc2cccc(OC)c2)c1 (stereo unspecified) | -12.3
7 | Cc1nc(C(=O)N2CCCC2c2noc(C3CC3)n2)c[nH]1 (stereo unspecified) | -7.06
8 | CC(=O)N1CCc2c(nc(N(C)C)nc2N(C)CCC2CCCCO2)C1 (stereo unspecified) | -7.97
9 | CCOC(=O)N1CCN(c2nc(N3CCCC3)c3ccccc3n2)CC1 | -5.31
10 | NC(=O)NC(=O)CCSc1ccccc1Cl | 11.8
11 | COCCNC(=O)Nc1cccc(COCCOC(C)C)c1 | 6.13
12 | CC(C)CN(CC(C)C)Cn1ncc2cn(-c3ccccc3)nc2c1=O | 1.42
13 | CC(C)(C)c1cnc(CN2C(=O)CC3(CCSC3)C2=O)o1 (stereo unspecified) | 7.28
14 | COc1ncccc1CNC(=O)c1cnc(C)cn1 | -4.69
15 | Cc1csc2c(N3CCNC(C(=O)Nc4ccc(F)cc4)C3)ncnc12 (stereo unspecified) | 12.7
16 | COc1ccc(CN(CCC#N)CCN2CCOCC2)c(OC)c1 | -1.39
17 | CC(=O)Nc1ccc2nc(CN(C)Cc3noc(C)n3)ccc2c1 | 3.47
18 | CNc1cnc(CC2COCCN(CCOc3ccccc3)C2)cn1 (stereo unspecified) | -0.257
19 | CCOCc1nc2c(c(N3CCN4CCCC4C3)n1)CCNCC2 (stereo unspecified) | 0.394
20 | Cn1ccnc1C1(O)CCCN(Cc2ccncc2)CC1 (stereo unspecified) | 1.52
21 | CCc1nnsc1C(=O)N1CCCN(Cc2ccccc2)CC1 | 7.57
22 | CN1CCOC(CNCc2cnc(C(C)(C)C)s2)C1 (stereo unspecified) | -2.87
23 | CC(C)n1c2ccccc2c2c1cc(C(=O)N(C)C)n2S(C)(=O)=O | -90.8

Row | SMILES | cytotoxicity at 10 µM [%]
24 | Cc1cccc(CN2CCCC3(CCN(CC(=O)N(C)C)C3=O)C2)n1 (stereo unspecified) | -119
25 | CCc1nc(C2CCCN(C(=O)c3ccc4[nH]cnc4c3)C2)no1 (stereo unspecified) | 1.48
26 | O=C(C1CC1)N1CCC(c2nc(-c3ccccc3)n[nH]2)CC1 | -4.15
27 | COCCCNC(=O)CN(C)Cc1ccc(F)cc1Cl | -7.33
28 | Cn1ncc2c1NC(=O)CSC2c1ccc2c(c1)OCO2 (stereo unspecified) | 0.435
29 | CSc1ccc(OCCN2CCNC(=O)CC2)cc1 | 5.59
30 | O=C(NCc1ccc(C(=O)N2CCCC2)cc1)c1cn2c(n1)CNCC2 | -10.2
31 | CC1(C)CC(N(Cc2ccccc2)Cc2c[nH]cn2)CC(C)(C)N1 | 5.28
32 | CS(=O)(=O)NCc1ncn2c1CN(C(=O)CC1CCCC1)CCC2 | 4.79
33 | c1ccc(CN2CCc3c(COCc4ccncc4)cncc3C2)nc1 | 6.53
34 | CC(C1CCN(Cc2cnn(C)c2C2CC2)CC1)N1CCN(C)CC1 (stereo unspecified) | -11.9
35 | COCc1nccc(C2CCCN(Cc3ccc(SC)cc3)C2)n1 (stereo unspecified) | 23.4
36 | CCOc1ccc(Cl)c(C(=O)N2CCN(CC(C)(C)O)CC2)n1 | -5.72
37 | Cn1c(=O)oc2ccc(Nc3ncc(C#N)cc3Cl)cc21 | -1.21
38 | Cc1noc(C)c1CNc1cccc(C(=O)N2CCCC(O)C2)c1 (stereo unspecified) | -6.08
39 | CC(C)Cc1noc(CN2CCCN(C(=O)c3ccccc3Cl)CC2)n1 | -5.95
40 | O=C(Nc1cc(F)ccc1OCC1CCCO1)c1ccccn1 (stereo unspecified) | 2.57
41 | Cc1cc(CN2CCC(CNC(=O)c3noc4c3CCCC4)C2)[nH]n1 (stereo unspecified) | -142
42 | Cc1nn(C)c(C)c1CCC(=O)N1CCCC1Cn1cccn1 (stereo unspecified) | 1.78
43 | CCc1cc(NC2CCN(S(C)(=O)=O)CC2)n2nc(C)c(C)c2n1 | -12.2
44 | Cc1cc(CN2CCC(CNS(=O)(=O)c3ccc(C)s3)CC2)c(C)o1 | 3.39
45 | CC(O)CN1CCC(CN(C)Cc2cccc(C#N)c2)CC1 (stereo unspecified) | -1.3
46 | CC1CCN(C(=O)C2CCN(S(C)(=O)=O)CC2)c2ccccc21 (stereo unspecified) | -9.28

Row | SMILES | cytotoxicity at 10 µM [%]
47 | Cc1nc(N)nc(C)c1CC(=O)N1CCCN(CC2CC2)C(C(C)C)C1 (stereo unspecified) | -142
48 | CO[C@@H]1CCN(S(=O)(=O)c2cccs2)[C@H]1Cc1ccccc1 | -78
49 | Cc1noc([C@]23COC[C@H]2CN(C(C)C)C3)n1 | 1.44
50 | CCc1nc(C)c(C(=O)N2C[C@@H](C(=O)O)[C@H](C3CC3)C2)s1 | 3.41
51 | CN(Cc1nccn1C)c1ccc(-c2nccn2C)nn1 | -6.45
52 | CCn1ncnc1CN(CCOC)Cc1ccc(C)cc1 | -40.2
53 | CCOc1ncccc1CNC(=O)Nc1cc(C)nn1C | 1.25
54 | CN1C[C@H](O)[C@]2(CCN(C(=O)NCc3ccccc3)C2)S1(=O)=O | 4.53
55 | CC(C)=CCn1ncc(N2CCCCC2)cc1=O | -9.48
56 | CN1CC[C@H]2[C@H](C[C@@H](CN3CCCC3)N2c2nccs2)C1 | 3.59
57 | CC(C)(O)CN1CCN(C(=O)C2CSc3ccccc3O2)CC1 (stereo unspecified) | 2.16
58 | CN1CC[C@H](c2nnc(-c3cncn3C)o2)C1 | -2.88
59 | CSc1cc(CNC(=O)CCOc2ccccc2C)ccn1 | 6.72
60 | Cc1ccc(O)c(C(=O)N2CCC3(CCCNC3)C2)c1 (stereo unspecified) | -10.2
61 | CSC1=Nc2c(cnn2-c2ccccc2)C2=NCCCN12 | 8.85
62 | CCN(CC)C(=O)Cn1ccc2cc(NC(=O)COC)ccc21 | -7.89
63 | CCN1CCN(Cc2csc(C(C)C)n2)CC1 | -5.78
64 | CCCc1nnsc1C(=O)N1CCN(CC(O)C2CC2)CC1 (stereo unspecified) | -7.78
65 | CCc1noc(C)c1C(=O)NCCCC(CC)(CC)C1OCCO1 | -10.1
66 | Cc1ccc(C2(CN3CCN(c4ncccn4)CC3)CCNCC2)nc1 | -10.1
67 | CC(C(=O)NC1CCN(C)CC1)n1nc(C(F)(F)F)c(Cl)c1C1CC1 (stereo unspecified) | -8.17
68 | CN1CCC/C1=N\S(=O)(=O)c1ccc(NC(=O)CCc2cccs2)cc1 | -8.55
69 | Cc1cnn(CC(C)NCC(=O)NCCc2cccs2)c1 (stereo unspecified) | 6.41

Row | SMILES | cytotoxicity at 10 µM [%]
70 | O=C(NC1CCC(C(=O)N2CCSCC2)CC1)N1CCOCC1 (stereo unspecified) | 13.1
71 | CC(C)c1cc(CN2CCN(c3cccnc3)CC2)n(C)n1 | -0.0184
72 | CNS(=O)(=O)CCn1cc(-c2ccc(OC)c(OC)c2)nn1 | 1.9
73 | Cn1nc(C(=O)N2CCSCC2)cc1NC(=O)c1ccccc1 | -13.9
74 | CCCS(=O)(=O)NC(=O)c1cc(C)n(-c2ccccc2)n1 | -7.21
75 | c1cncc(CN2CCN3C[C@H](Oc4cncnc4)C[C@H]3C2)c1 | -100
76 | CN(C)S(=O)(=O)N1CCO[C@H]2[C@H](Oc3cccnc3)CC[C@@H]21 | 4.64
77 | Cn1cnc(-c2cc(C(=O)N3CCOCC3)c3ccccn23)c1 | 4.79
78 | Cc1cnn(CC2CCCN2Cc2nnc(C3CC3)o2)c1 (stereo unspecified) | -21.7
79 | CN(C(=O)c1ccc(OCC(F)F)nc1)c1ccc2c(c1)CCO2 | 13.6
80 | COCC1CCCN(c2cncc(OCc3ccccc3)n2)C1 (stereo unspecified) | -4.08
81 | c1ccc(-n2ccc(CN3CCCC3Cn3cncn3)n2)cc1 (stereo unspecified) | 0.665
82 | O[C@H]1CN(c2nc(-c3ccccc3)no2)C[C@@H]1N1CCOCC1 | -20.8
83 | Cn1cc(CN2CCCN(C(=O)c3cn4ccccc4n3)CC2)cn1 | -5.97
84 | CCC1=N[C@@]2(CC[C@@H]3CN(C(=O)Nc4ccccc4)C[C@@H]32)C(=O)N1C | 16.8
85 | COCCN1CCC(Nc2c(F)cc(C#N)cc2F)CC1 | -5.41
86 | CC(C)c1nc(CN(C)C(=O)c2ccc(CN3CCCCC3)cc2)cs1 | -6.1
87 | O=C1CC(c2ccncc2)C2(CCN(Cc3ccc(F)cc3)CC2)N1 (stereo unspecified) | 1.35
88 | Cn1cnnc1C1CCN(C(=O)Cc2ccc3c(c2)OCCO3)CC1 | -10.4
89 | CC(=O)NC[C@@H]1C=C(C)[C@H](CC(=O)NCc2cccnc2)C[C@H]1C(C)C | 4.33
90 | COc1cccc(CC2CN(C3CCN(C(C)=O)CC3)CCO2)c1 (stereo unspecified) | -12.4
91 | CCCc1noc(C[S+]([O-])CC(=O)NCc2ccccc2)n1 (stereo unspecified) | -4.3
92 | Cc1cc(C)n(CC2CCCCN2C(=O)c2sccc2C#N)n1 (stereo unspecified) | -0.497

Row | SMILES | cytotoxicity at 10 µM [%]
93 | COc1ccc(CN(C)Cc2c(C)noc2C)c(Cl)c1OC | -1.22
94 | CS(=O)(=O)CC(=O)N1C[C@@H]2COC[C@]2(c2nnc(C3CC3)o2)C1 | -13.1
95 | O=C(c1cccnc1)N1CCc2[nH]nc(Nc3ccccc3)c2C1 | 6.83
96 | COc1c(NC(=O)C(C)CCOc2ccccc2)c(C)nn1C (stereo unspecified) | 8.96
97 | O=C(NCC1CC1)[C@H]1C[C@H]2CN(C(=O)NCc3ccccc3)C[C@@H]1O2 | 4.97
98 | CCS(=O)(=O)NC(CCSC)C(=O)Nc1ccc(F)cc1 (stereo unspecified) | -6.6
99 | Cc1cnn(CC2CCCN2Cc2nnsc2Cl)c1 (stereo unspecified) | -8.72
100 | COCCCN1CC2(CCCCN2C(=O)COC)CC1=O (stereo unspecified) | 2.5
101 | c1cnc(N2CCO[C@H]3[C@H](OCCN4CCCC4)CC[C@@H]32)nc1 | -11.8
102 | Cc1cc(CC(=O)NCc2ccnc(OCC(F)(F)F)c2)no1 | -2.17
103 | Cc1cc(CN(C)Cc2cnc3c(c2)c(C)nn3C)no1 | 0.995
104 | Cn1ccnc1C(=O)N1CCOC(Cc2ccc(Cl)cc2)C1 (stereo unspecified) | 9.23
105 | Cc1nn(CCc2nnc(NCC(C)C)s2)c(C)c1Br | 1.91
106 | CCN(CC)S(=O)(=O)NCC1Cc2ccccc2O1 (stereo unspecified) | 0.477
107 | CS(=O)(=O)NCc1ccc2c(c1)CCC2 | -1.9
108 | O=c1oc(-c2cccs2)nn1CC(O)c1ccccc1F (stereo unspecified) | -14.7
109 | Cc1cccc(C(=O)N2CCCn3cnc(CN4CCCC4=O)c3C2)n1 | 15.7
110 | OC(CNc1ccc(Cl)cn1)CN1CCOCC1 (stereo unspecified) | 4.15
111 | Cc1nn(C)c(Cl)c1C1CCCN1C(=O)c1cnn(C)c1C1CC1 (stereo unspecified) | 1.99
